ChEMBL document CHEMBL1124174, “Substituted benzamides. 1. Potential nondopaminergic antagonists of chemotherapy-induced nausea and emesis” (J Med Chem, 1988)
pIC50: −log10 of the molar value.

Experiments:
[1] = test system: Canis familiaris; assay: In vivo antagonism of cisplatin-induced emesis in dog measured as percentage protection for twice the dose of 0.3 mg/kg in 2 dogs; assay type: functional, Canis lupus familiaris
In short: (§1)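 Nonfasted mature male or female beagles were dosed sc twice, 30 min before and 120 min after cisplatin (3 mg/kg iv; 3 mg/mL in warm 0.9% saline, used immediately). Emesis was observed up to 5 h; events within 2 min counted as one episode. Results were given as mean emetic episodes and % protection versus a dynamic control (historical and concurrent saline means pooled). t test versus saline.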

[2] = molecular target: D(2) dopamine receptor (Rattus norvegicus, UniProt P61169); assay: In vitro antagonistic activity against Dopamine receptor D2 was evaluated for the inhibition of [3H]spiperone binding
Chain of D(2) dopamine receptor (P61169 whole entry): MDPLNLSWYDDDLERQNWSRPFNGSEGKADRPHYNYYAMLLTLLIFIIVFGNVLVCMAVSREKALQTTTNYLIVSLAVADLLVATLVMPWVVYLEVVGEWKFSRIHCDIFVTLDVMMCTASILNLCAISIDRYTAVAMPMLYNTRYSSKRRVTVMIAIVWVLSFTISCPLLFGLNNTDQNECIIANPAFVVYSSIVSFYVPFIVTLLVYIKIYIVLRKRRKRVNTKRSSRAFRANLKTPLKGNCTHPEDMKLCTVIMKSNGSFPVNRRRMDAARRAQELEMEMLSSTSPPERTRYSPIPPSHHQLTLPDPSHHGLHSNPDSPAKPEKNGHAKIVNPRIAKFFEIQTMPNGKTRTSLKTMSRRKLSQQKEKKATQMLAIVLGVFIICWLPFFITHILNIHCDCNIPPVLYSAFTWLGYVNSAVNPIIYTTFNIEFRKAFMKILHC
In short: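 Rat striatal membranes were prepared by differential centrifugation in 50 mM Tris pH 7.4 at 4 °C. Membrane protein (10 mg) was incubated 15 min at 37 °C with 0.1 nM [3H]spiperone and varying competitor concentrations. Buffer: 50 mM Tris HCl pH 7.5, 0.1% ascorbic acid, pargyline, 120 mM NaCl, 5 mM KCl, 2 mM CaCl2, 1 mM MgCl2. (+)-Butaclamol defined nonspecific binding. Bound ligand was collected by filtration and scintillation counted. IC50 by log-logit regression.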

[3] = molecular target: D(2) dopamine receptor (Rattus norvegicus) (UniProt P61169); assay: In vivo antagonistic activity against dopamine D2 receptor was measured as catalepsy in rat when administered subcutaneously; assay type: functional, organism-based
Chain of D(2) dopamine receptor (Rattus norvegicus) (P61169 whole entry): as above
In short: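 Male Long Evans rats (275 g) received graded sc doses in dilute aqueous HCl (pH 4.5-5.5). They were observed 180 min for catalepsy, scored when the animal stayed stationary ≥15 s on a four-cork template.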

[4] = test system: Mustela putorius furo; assay: In vivo antagonism of cisplatin-induced emesis in ferret measured as percentage protection for twice the dose of 3 mg/kg and in 3 ferrets; assay type: functional
In short: (§2)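 Nonfasted castrated male Fitch ferrets (1–1.5 kg) had jugular catheters implanted ≥48 h earlier under anesthesia. Compounds or saline were given iv twice, 5 min before and 90 min after cisplatin (12 mg/kg iv; 12 mg/mL in warm 0.9% saline). Emesis was observed up to 4 h; events within 1 min counted as one episode. Results were given as mean emetic episodes and % protection versus a pooled historical/concurrent control. t test versus saline.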

[5] = test system: Mustela putorius furo; assay: In vivo antagonism of cisplatin-induced emesis in ferret measured as emetic episodes, twice the dose of 3 mg/kg and in 3 ferrets; assay type: functional; in short: as §2
[6] = test system: Mustela putorius furo; assay: In vivo antagonism of cisplatin-induced emesis in ferret measured as emetic episodes, twice the dose of 1 mg/kg and in 3 ferrets; assay type: functional; in short: as §2
[7] = test system: Canis familiaris; assay: Antagonism of cisplatin-induced emesis in dog measured as emetic episodes, twice the dose of 1 mg/kg in 2 dogs.(in vivo); assay type: functional, Canis lupus familiaris; in short: as §1
[8] = test system: Canis familiaris; assay: Antagonism of cisplatin-induced emesis in dog measured as emetic episodes, twice the dose of 0.3 mg/kg in 2 dogs.(in vivo); assay type: functional, Canis lupus familiaris; in short: as §1
[9] = test system: Canis familiaris; assay: In vivo antagonism of cisplatin-induced emesis in dog measured as percentage protection for twice the dose of 1 mg/kg in 2 dogs; assay type: functional, Canis lupus familiaris; in short: as §1
[10] = molecular target: D(2) dopamine receptor (Canis lupus familiaris) (UniProt Q9GJU1); assay: In vivo antagonism activity against dopamine D2 receptor was measured as emesis in dog when administered subcutaneously; assay type: functional, organism-based
Chain of D(2) dopamine receptor (Canis lupus familiaris) (Q9GJU1 whole entry): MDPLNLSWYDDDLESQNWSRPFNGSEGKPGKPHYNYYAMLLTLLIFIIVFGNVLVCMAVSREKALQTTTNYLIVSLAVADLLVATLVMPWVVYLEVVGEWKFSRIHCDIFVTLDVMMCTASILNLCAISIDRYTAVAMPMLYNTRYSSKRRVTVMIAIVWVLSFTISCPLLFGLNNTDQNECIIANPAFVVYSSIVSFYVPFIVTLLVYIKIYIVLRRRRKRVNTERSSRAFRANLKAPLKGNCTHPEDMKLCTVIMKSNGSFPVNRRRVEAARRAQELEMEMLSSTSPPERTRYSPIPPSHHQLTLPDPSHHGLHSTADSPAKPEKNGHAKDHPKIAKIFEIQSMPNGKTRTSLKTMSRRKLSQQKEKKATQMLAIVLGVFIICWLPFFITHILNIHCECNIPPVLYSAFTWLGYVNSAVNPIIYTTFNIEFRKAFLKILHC

[11] = molecular target: D(2) dopamine receptor (Rattus norvegicus) (UniProt P61169); assay: In vivo antagonism activity against D2 receptor was measured as stereotypy in rat when administered subcutaneously; assay type: functional, organism-based
In short: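 Male Long Evans rats (275 g) were dosed sc in dilute aqueous HCl (pH 4.5-5.5) 30 min before apomorphine (1 mg/kg sc).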

[12] = test system: Canis familiaris; assay: In vivo antagonism of cisplatin-induced emesis in dog measured as emetic episodes, twice the dose of 1 mg/kg in 2 dogs; assay type: functional, Canis lupus familiaris; in short: as §1
[13] = test system: Canis familiaris; assay: In vivo antagonism of cisplatin-induced emesis in dog measured as emetic episodes, twice the dose of 0.1 mg/kg in 2 dogs; assay type: functional, Canis lupus familiaris; in short: as §1
[14] = test system: Canis familiaris; assay: In vivo antagonism of cisplatin-induced emesis in dog measured as percentage protection for twice the dose of 0.1 mg/kg in 2 dogs; assay type: functional, Canis lupus familiaris; in short: as §1
[15] = test system: Mustela putorius furo; assay: In vivo antagonism of cisplatin-induced emesis in ferret measured as percentage protection for twice the dose of 1 mg/kg and in 3 ferrets; assay type: functional; in short: as §2
[16] = test system: Mustela putorius furo; assay: In vivo antagonism of cisplatin-induced emesis in ferret measured as emetic episodes, twice the dose of 0.3 mg/kg and in 3 ferrets; assay type: functional; details: 0.3 mg/kg; in short: as §2
[17] = test system: Mustela putorius furo; assay: In vivo antagonism of cisplatin-induced emesis in ferret measured as percentage protection for twice the dose of 0.3 mg/kg and in 3 ferrets; assay type: functional; details: 0.3 mg/kg; in short: as §2
[18] = test system: Canis familiaris; assay: In viov antagonism of cisplatin-induced emesis in dog measured as percentage protection for twice the dose of 1 mg/kg in 2 dogs; assay type: functional, Canis lupus familiaris; in short: as §1
[19] = test system: Canis familiaris; assay: In vivo antagonism of cisplatin-induced emesis in dog measured as emetic episodes, twice the dose of 0.3 mg/kg in 2 dogs; assay type: functional, Canis lupus familiaris; details: 0.3 mg/kg; in short: as §1
[20] = test system: Canis familiaris; assay: In vivo antagonism of cisplatin-induced emesis in dog measured as emetic episodes, twice the dose of 6 mg/kg in 3 dogs; assay type: functional, Canis lupus familiaris
In short: (§3)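 Nonfasted mature male or female beagles received test compound or saline sc twice, 30 min before and 120 min after cisplatin (3 mg/kg iv; 3 mg/mL in warm 0.9% saline, used at once). Emesis observed up to 5 h. Emetic episode = expulsion of stomach content; events within 2 min counted as one. Protection calculated against a dynamic control (historical mean pooled with concurrent saline control).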

[21] = test system: Canis familiaris; assay: In vivo antagonism of cisplatin-induced emesis in dog measured as percentage protection for twice the dose of 6 mg/kg in 3 dogs; assay type: functional, Canis lupus familiaris; in short: as §3
[22] = test system: Mustela putorius furo; assay: in vivo antagonism of cisplatin-induced emesis in ferret measured as emetic episodes, twice the dose of 3 mg/kg and in 3 ferrets; assay type: functional
In short: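 Nonfasted castrated male Fitch ferrets (1–1.5 kg) carried jugular vein catheters implanted at least 48 h earlier under general anesthesia. Test compound or saline was given iv twice, 5 min before and 90 min after cisplatin (12 mg/kg iv; 12 mg/mL in warm saline). Emesis was watched for 4 h, with events within 1 min counted as one episode. % protection is relative to a pooled historical-plus-concurrent control, with t test versus saline.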

[23] = test system: Mustela putorius furo; assay: In vivo antagonism of cisplatin-induced emesis in ferret measured as emetic episodes, twice the dose of mg/kg and in 3 ferrets; assay type: functional; in short: as §2

CCN(CC)CCNC(=O)c1cc(Cl)c(N)cc1OCCC(C)OC (stereo not given) was tested, and the Protection [1] was 28%, the pIC50 [2] was less than 6.00 and the ED50 [3] was greater than 40 mg/kg. It also gave a Protection [4] of 82%, an Emetic episodes [5] of 1.3 and an Emetic episodes [6] of 4.3. For the same compound, the Protection [6] was 42%, the Emetic episodes [7] was 1.5 and the Emetic episodes [8] was 8.5. It also gave a Protection [9] of 88%, an ED50 [10] greater than 3 mg/kg and an ED50 [11] greater than 40 mg/kg.

CCN(CC)CCNC(=O)c1cc(Cl)c(N)cc1OC(C)C(C)O (stereo in doubt; 8g) gave a Protection ([1]; 0.3 mg/kg) of 100%, a pIC50 [2] of less than 6.00 and a Protection ([4]; 3 mg/kg) of 86%. For the same compound, the Emetic episodes ([5]; 3 mg/kg) was 1, the Emetic episodes [12] was 0 and the Emetic episodes ([6]; 1 mg/kg) was 1.3. For the same compound, the Emetic episodes [13] was 4, the Protection [14] was 62% and the Protection ([15]; 1 mg/kg) was 82%. For the same compound, the Emetic episodes [16] was 0.7, the Protection [17] was 49% and the Protection [18] was 100%. For the same compound, the Emetic episodes [19] was 0.

O=c1[nH]c2ccccc2n1CCCN1CCC(n2c(=O)[nH]c3cc(Cl)ccc32)CC1 [DOMPERIDONE] was tested, and the ED50 [3] was greater than 40 mg/kg, the Protection [4] was 50% and the Emetic episodes [5] was 3.3. It also gave an ED50 [10] of 0.08 mg/kg, an Emetic episodes [20] of 9.7 and an ED50 [11] greater than 40 mg/kg. The Protection [21] was 30%.

Work on CCN(CC)CCNC(=O)c1cc(Cl)c(N)cc1OCC(C)OC (stereo not given) yielded a pIC50 [2] of less than 6.00, an ED50 [3] greater than 40 mg/kg and an Emetic episodes [22] of 1. It also gave a Protection [4] of 86%, an Emetic episodes [23] of 3 and an ED50 [10] greater than 3 mg/kg. The ED50 [11] was greater than 40 mg/kg and the Protection [15] was 57%.
